These results are taken from ChEMBL document CHEMBL4196230, “Design, Synthesis, and Blood-Brain Barrier Transport Study of Pyrilamine Derivatives as Histone Deacetylase Inhibitors” (ACS Med Chem Lett, 2018).

The target of series [1] is Histone deacetylase 5 (Homo sapiens) (UniProt Q9UQL6). Kind of series: Inhibition of human recombinant HDAC5 expressed in baculovirus infected insect cells at 30 uM using HDAC class 2a substrate measured after 30 mins by fluorescence assay relative to control.
For series [2], the target named is T1, Polyamine deacetylase HDAC10 (Homo sapiens, UniProt Q969S8).
T1 sequence (Q969S8 whole entry): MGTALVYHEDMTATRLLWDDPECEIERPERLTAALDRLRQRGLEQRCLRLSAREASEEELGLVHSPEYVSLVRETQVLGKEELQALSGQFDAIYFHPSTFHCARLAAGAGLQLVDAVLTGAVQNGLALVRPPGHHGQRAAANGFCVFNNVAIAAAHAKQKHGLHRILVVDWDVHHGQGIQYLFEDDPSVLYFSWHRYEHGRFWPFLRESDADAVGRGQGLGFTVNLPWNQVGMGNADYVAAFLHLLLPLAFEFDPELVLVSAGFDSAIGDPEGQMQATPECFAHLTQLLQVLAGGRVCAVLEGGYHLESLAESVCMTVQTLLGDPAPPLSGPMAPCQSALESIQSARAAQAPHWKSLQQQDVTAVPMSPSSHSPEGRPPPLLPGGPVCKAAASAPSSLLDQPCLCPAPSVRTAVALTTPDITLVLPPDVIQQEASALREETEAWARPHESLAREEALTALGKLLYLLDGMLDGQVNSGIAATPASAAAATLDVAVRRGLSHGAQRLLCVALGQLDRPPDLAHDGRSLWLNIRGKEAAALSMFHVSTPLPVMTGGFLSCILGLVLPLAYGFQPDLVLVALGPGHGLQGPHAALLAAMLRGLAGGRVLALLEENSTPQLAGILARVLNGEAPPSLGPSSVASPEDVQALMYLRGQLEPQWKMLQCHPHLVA
Kind of series: Inhibition of human HDAC10 expressed in baculovirus infected Sf9 insect cells using HDAC substrate 3 measured after 30 mins by fluorescence assay.

Series [3] has as its target T2, Histone deacetylase 7 (Homo sapiens) (UniProt Q8WUI4).
T2 sequence (whole entry): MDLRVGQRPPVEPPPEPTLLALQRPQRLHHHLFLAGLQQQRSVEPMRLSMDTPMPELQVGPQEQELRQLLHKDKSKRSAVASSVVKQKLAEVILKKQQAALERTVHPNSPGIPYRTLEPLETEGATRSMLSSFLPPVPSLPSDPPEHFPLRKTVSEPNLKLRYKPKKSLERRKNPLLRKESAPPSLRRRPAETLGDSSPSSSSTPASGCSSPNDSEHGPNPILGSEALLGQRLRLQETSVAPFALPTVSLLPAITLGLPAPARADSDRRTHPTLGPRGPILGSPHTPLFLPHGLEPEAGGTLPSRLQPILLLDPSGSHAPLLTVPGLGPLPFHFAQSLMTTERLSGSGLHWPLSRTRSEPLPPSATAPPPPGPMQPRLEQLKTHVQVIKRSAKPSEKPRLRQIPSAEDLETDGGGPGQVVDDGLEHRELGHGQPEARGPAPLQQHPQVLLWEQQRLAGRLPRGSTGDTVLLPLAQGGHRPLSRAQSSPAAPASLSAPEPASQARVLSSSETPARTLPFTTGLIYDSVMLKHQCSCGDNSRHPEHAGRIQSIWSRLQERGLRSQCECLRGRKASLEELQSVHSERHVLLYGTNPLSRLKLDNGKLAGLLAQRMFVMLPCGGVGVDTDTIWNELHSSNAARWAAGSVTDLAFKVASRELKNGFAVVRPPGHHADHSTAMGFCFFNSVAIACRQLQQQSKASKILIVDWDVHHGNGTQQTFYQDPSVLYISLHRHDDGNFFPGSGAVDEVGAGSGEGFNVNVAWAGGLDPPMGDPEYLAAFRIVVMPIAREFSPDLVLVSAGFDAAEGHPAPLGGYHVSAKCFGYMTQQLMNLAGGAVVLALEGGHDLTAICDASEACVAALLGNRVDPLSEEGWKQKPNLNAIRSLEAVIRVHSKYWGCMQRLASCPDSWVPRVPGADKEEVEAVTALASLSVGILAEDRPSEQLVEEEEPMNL
Nature of the series: Inhibition of recombinant human HDAC7 (518 to end residues) expressed in baculovirus infected insect cells at 30 uM using HDAC class 2a substrate measured after 30 mins by fluorescence assay relative to control.

The target of series [4] is Histone deacetylase 9 (Homo sapiens) (UniProt Q9UKV0). Nature of the series: Inhibition of recombinant human C-terminal His-tagged HDAC9 (604 to 1066 residues) expressed in baculovirus infected insect cells at 30 uM using HDAC class 2a substrate measured after 30 mins by fluorescence assay relative to control.
The target in series [5] is T3, Histone deacetylase 11 (Homo sapiens) (UniProt Q96DB2).
T3 sequence (whole entry): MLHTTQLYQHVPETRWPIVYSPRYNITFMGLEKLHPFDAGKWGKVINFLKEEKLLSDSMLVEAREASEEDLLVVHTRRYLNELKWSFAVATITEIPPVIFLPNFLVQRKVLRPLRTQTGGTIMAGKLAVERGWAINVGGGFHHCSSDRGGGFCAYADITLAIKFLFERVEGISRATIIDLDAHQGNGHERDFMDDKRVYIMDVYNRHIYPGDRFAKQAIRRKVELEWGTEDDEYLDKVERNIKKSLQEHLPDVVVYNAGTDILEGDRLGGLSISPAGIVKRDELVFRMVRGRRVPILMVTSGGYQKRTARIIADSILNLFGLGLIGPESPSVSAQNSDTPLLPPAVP
Nature of the series: Inhibition of recombinant human full length HDAC11 expressed in baculovirus infected insect cells at 30 uM using HDAC class 2a substrate measured after 30 mins by fluorescence assay relative to control.

Series [6] relates to PYSOCA. Nature of the series: Substrate activity at PYSOCA in human CMEC/D3 cells assessed as Km for transporter-mediated drug uptake measured for 2 mins at 37degC. It is filed as ADME, cell-based. The note with it: hCMEC/D3 cells. The essentials: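 Uptake by hCMEC/D3 cells measured over a range of concentrations at 37 °C for 2 min. Km and Vmax were obtained by fitting to Eq. 1. Mean ± S.E., n = 4.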

Series [7] in a line: Substrate activity at PYSOCA in human CMEC/D3 cells assessed as transporter-mediated drug uptake measured for 1 min at 37degC in presence of NH4Cl under intracellular acidification condition. Type of series: ADME, cell-based. The essentials:
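hCMEC/D3 cells were pretreated in transport buffer with or without 30 mM NH4Cl. Uptake was then measured at 37 °C for 1 min with or without 30 mM NH4Cl (Control, Pre and Acute conditions). Mean ± S.E., n = 4.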

Series [8] is described as follows: Substrate activity at PYSOCA in human CMEC/D3 cells assessed as transporter-mediated drug uptake measured for 2 mins at 37degC in presence of TEA. Type of series: ADME, cell-based.
Series [9] is described as follows: Substrate activity at PYSOCA in human CMEC/D3 cells assessed as transporter-mediated drug uptake measured for 2 mins at 37degC in presence of choline. It is filed as ADME, cell-based.
Series [10] deals with Histone deacetylase (Homo sapiens) (UniProt Q13547+O15379+Q9UBN7+Q92769+Q9UQL6+Q8WUI4+Q9BY41+Q96DB2+P56524+Q9UKV0+Q969S8). The note with it: at 10 µM.

The source made the active and inactive calls. The calls are words filed in the database; no cut-off is given here.

Chain of Histone deacetylase 5 (Homo sapiens) (Q9UQL6 whole entry): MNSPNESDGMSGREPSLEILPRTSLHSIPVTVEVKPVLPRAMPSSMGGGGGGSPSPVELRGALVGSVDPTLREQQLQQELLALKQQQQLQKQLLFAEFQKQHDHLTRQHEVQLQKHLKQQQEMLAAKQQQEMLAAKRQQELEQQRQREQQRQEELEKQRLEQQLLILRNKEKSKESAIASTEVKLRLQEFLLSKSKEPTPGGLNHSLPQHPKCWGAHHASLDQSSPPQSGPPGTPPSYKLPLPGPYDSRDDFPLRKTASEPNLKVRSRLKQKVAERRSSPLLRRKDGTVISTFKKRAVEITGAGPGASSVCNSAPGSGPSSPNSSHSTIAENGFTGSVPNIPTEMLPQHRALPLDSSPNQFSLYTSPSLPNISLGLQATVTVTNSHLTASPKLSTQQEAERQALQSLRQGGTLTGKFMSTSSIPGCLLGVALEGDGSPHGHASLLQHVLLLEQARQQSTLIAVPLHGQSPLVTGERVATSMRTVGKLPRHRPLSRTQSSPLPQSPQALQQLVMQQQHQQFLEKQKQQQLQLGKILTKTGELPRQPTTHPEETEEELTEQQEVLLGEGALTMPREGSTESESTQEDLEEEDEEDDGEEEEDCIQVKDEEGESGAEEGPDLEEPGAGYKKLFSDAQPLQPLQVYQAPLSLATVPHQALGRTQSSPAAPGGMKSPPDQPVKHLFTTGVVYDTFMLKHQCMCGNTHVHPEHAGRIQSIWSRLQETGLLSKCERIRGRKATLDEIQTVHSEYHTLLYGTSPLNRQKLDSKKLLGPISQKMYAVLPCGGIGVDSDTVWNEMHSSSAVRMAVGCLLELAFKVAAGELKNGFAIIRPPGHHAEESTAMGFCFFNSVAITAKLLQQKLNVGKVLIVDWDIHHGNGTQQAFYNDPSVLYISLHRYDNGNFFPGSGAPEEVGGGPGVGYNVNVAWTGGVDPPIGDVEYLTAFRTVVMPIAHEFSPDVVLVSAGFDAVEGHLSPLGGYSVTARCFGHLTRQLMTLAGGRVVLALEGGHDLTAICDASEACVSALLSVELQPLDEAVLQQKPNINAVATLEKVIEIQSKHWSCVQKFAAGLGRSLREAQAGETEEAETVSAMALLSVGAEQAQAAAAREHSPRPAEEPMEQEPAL
Chain of Histone deacetylase 9 (Homo sapiens) (Q9UKV0 whole entry, the tested form may be a part): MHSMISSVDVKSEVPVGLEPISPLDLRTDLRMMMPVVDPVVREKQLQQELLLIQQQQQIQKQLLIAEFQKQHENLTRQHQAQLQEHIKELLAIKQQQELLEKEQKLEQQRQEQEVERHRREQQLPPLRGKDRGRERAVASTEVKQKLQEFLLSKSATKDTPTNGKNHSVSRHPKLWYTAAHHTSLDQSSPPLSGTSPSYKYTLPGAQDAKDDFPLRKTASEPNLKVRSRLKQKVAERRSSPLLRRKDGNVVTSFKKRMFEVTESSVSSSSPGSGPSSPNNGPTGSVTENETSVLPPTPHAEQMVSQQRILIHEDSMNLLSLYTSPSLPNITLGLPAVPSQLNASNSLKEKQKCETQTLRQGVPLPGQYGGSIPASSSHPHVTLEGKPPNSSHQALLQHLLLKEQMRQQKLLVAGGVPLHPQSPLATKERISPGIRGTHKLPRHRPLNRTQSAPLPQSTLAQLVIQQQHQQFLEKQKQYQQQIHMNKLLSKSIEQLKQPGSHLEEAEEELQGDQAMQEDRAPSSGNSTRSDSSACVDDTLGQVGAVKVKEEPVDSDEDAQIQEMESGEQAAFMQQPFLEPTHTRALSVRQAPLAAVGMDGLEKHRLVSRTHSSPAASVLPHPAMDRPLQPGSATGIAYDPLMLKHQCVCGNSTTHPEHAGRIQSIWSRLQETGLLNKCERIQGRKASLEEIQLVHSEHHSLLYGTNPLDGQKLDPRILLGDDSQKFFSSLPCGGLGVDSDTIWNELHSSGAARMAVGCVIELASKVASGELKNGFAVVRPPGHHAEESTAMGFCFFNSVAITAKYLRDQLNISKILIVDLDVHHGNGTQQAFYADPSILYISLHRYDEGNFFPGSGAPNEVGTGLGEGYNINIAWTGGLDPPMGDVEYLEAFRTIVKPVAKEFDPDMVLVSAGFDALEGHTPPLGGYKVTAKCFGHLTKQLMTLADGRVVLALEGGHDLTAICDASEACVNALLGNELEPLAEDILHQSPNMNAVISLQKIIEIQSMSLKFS

Regarding `COc1ccc(CN(CCN(C)C)c2ccc(C(=O)Nc3ccccc3N)cn2)cc1`, the inhibition in [1], in series [3], in [4] and in [5] was less than 10% each time. For the same molecule, the half-maximal inhibitory concentration (IC50) in series [2] came to 15.5 µM. Also, the Km at 2 min in series [6] is 326 µM. Moreover, the result in series [7], in [8] and in [9] was Active. Moreover, the inhibition result in [10] was “Active”.

As usually defined, the inhibition is the change of the read-out against control, counted positive when it falls. By IC50 is commonly meant the midpoint of a concentration-inhibition curve. For orientation: Km means the substrate concentration at which the rate is half of its maximum.
